Bioassay records: PubChem, The Scripps Research Institute Molecular Screening Center
Shown are actives, neighbours in structure and some others; about 1.8% of the full set was active somewhere.
M4 antag = blocks acetylcholine activation of human M4 receptor | CHO-hM4 cells, ACh EC80, Fluo-8 calcium fluorescence | P08173 | AID 624125 | inhibition, % at 3 µM | 360,000 tested, 0.73% active;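 active = inhibition above its plate's cutoff, the mean inhibition of sample wells plus 3 SD, cut at about 27% in these data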
Target sequence (P08173 whole entry, looked up): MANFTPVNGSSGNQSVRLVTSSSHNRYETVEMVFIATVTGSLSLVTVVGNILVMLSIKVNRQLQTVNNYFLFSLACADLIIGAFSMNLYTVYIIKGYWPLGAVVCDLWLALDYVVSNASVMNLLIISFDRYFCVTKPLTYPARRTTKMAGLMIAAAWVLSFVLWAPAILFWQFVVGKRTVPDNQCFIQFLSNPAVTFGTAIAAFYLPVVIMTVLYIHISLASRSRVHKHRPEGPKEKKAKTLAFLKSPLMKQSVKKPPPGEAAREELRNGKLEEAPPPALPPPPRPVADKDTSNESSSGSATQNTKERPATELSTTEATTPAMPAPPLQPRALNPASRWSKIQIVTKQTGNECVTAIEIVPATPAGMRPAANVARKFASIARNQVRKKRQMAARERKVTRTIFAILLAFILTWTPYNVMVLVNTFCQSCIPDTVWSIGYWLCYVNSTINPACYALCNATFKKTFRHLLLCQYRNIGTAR
CHRM4 PAM = potentiates acetylcholine response at human M4 receptor | 360,000 tested, 0.4% active | activation, % at 3 µM | CHO-K1 hM4/Gqi5, Fluo-8 calcium fluorescence, ACh EC20; 0% = ACh EC20, 100% = maximal ACh | AID 624126 | P08173;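 active = activation above its plate's cutoff, the mean activation of sample wells plus 3 SD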
M5 antag = blocks acetylcholine activation of human M5 receptor. CHO-hM5 cells, Fluo-8 calcium fluorescence, ACh EC80. 360,000 tested, 0.59% active. inhibition, % at 3 µM;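 active = inhibition above a per-plate cutoff, the mean of that plate's test compounds plus 3 SD, cut at about 27% in these data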
M4 ag = CHRM4 agonism in calcium assay; CHO-K1 hM4/Gqi5, Fluo-8 calcium fluorescence; vehicle 0%, full acetylcholine response 100%; P08173; 360,000 tested, 0.14% active; activation, % at 3 µM;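 active = activation above the run mean over all test wells plus 3 SD, cut at about 32% in these data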;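 note: peak over basal fluorescence ratio per well then scaled between controls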
CHRM5 PAM = positive allosteric modulators of human muscarinic M5 receptor | P08912 | CHO-K1 hM5, Fluo-8 calcium, ACh EC20 PAM; 0% = ACh EC20, 100% = ACh EC100 | activation, % at 3 µM | 360,000 tested, 0.3% active;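 active = activation above the run cutoff, the mean activation of all test compounds plus 3 SD, cut at about 18% in these data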
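Probe or stimulus: acetylcholine, EC20 level; Assay system: human M5 receptor in CHO-K1 cells; Schedule: compound preincubation 140 s before EC20 acetylcholine addition; Technique: intracellular calcium via Fluo-8 fluorescence; Dosing: single-point, 3 µM nominal; Read-out basis: percent activation from peak-over-basal fluorescence ratio, scaled EC20-to-EC100 acetylcholine; Repeats: one well per compound, no replicates.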
M5 ag = agonists of human muscarinic M5 receptor (CHRM5); P08912; CHO-K1 hM5 cells, Fluo-8 calcium fluorescence; 0% DMSO wells, 100% maximal acetylcholine response; activation, % at 3 µM; 360,000 tested, 0.19% active; AID 624037;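 active = activation above the run's mean over test compounds plus 3 SD, cut at about 23% in these data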;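 note: signal is peak over basal fluorescence ratio across the kinetic read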
A number is an active result; . = inactive.

SMILES	M4 antag	CHRM4 PAM	M5 antag	M4 ag	CHRM5 PAM	M5 ag
CCN(CC)CCOC(=O)C(Cc1ccco1)Cc1cccc2ccccc12 (stereo unspecified)	.	.	28.5	.	.	.
O=Cc1cn(CC(=O)Nc2ccc3c(c2)OCO3)c2ccccc12	.	.	27	.	.	.
COc1ccc(/C=C/C(=O)OCC(=O)Nc2cccc(C(C)=O)c2)cc1	.	.	.	.	.	.
CCC(C(=O)NCC1CCCO1)n1nc(C)c2sc3ccccc3c2c1=O (stereo unspecified)	.	.	.	.	.	.
COc1ccc(NC(C)=O)cc1S(=O)(=O)NC(C)c1ccc(-n2ccnc2)cc1 (stereo unspecified)	.	.	.	.	.	.
FC(F)C(F)(F)c1cc(-c2ccc(Cl)cc2)n[nH]1	28	.	.	.	.	.
CC1CCCC(C)N1C(=O)c1ccccc1Nc1ccc(SC(F)F)cc1 (stereo unspecified)	.	.	.	.	22	.
Cc1onc(-c2ccccc2)c1CNC(=O)Nc1ccc(C(F)(F)F)cc1	.	.	37.5	.	.	.
CCOc1ccc(CCNC(=O)c2cc(C)on2)cc1OCC	.	20.8	.	.	.	.
O=C(CCn1cnc2ccccc2c1=O)Nc1ccc2c(c1)OCCO2	.	.	.	.	25	.
CN(C)CC/C=C1\c2cc(F)ccc2CSc2ccccc21	97.3	.	98.3	.	.	.
COCCN1C(=O)c2ccccc2C1c1nnnn1Cc1ccccc1 (stereo unspecified)	.	.	.	.	.	.
Clc1cccc(Oc2cnc3ccccc3n2)c1	.	30	.	.	.	.
Cc1ccc(C2(c3ccccc3)NC(=O)N(CC(=O)NCc3ccco3)C2=O)cc1C (stereo unspecified)	.	.	.	.	18	.
C=CCOc1ccc(/C=C/C(=O)OCC(=O)N(C)CC(=O)Nc2ccc(F)cc2)cc1	.	.	.	.	.	.
CN1CCN(c2cc(-c3ccccc3)nc3cc(-c4ccc(F)cc4)nn23)CC1	.	.	.	.	.	.
COC(=O)[C@H](Cc1ccccc1)NC(=O)NCCc1ccc(S(N)(=O)=O)cc1	.	.	.	.	.	.
c1ccc(CCn2cnc3ccccc32)cc1	.	.	.	.	.	.
O=C(Nc1ccc(N2CCN(c3ncccc3C(F)(F)F)CC2)nc1)c1cccs1	27	.	.	.	.	.
Cc1ccc(C(C)C)c(OCCCn2ccnc2C)c1	73	.	91	.	.	.
O=[N+]([O-])c1ccc(S(=O)Cc2ccccc2)c([N+](=O)[O-])c1 (stereo unspecified)	77	.	.	.	.	.
CCOC(=O)[C@]12CCCC=C1N(Cc1ccco1)C(=O)[C@H](CC(=O)NCCC(C)C)C2	.	.	.	.	.	.
O=C1NC[C@H](Cc2ccccc2)N(CC2CCN(CCCCc3ccccc3)CC2)C1=O	.	.	.	.	.	.
Cc1ccc(C)c(-n2c(=O)c(C#N)cc3c(=O)n4ccccc4nc32)c1	.	.	.	.	27.6	.
CC(C)Cn1cnc2c1c(=O)n(CC(=O)NC(=O)NC(C)(C)C)c(=O)n2Cc1ccccc1	.	.	.	.	.	.
SMILES	M4 antag	CHRM4 PAM	M5 antag	M4 ag	CHRM5 PAM	M5 ag
Cn1cc(C(=O)c2cccc(Cl)c2)cc1C#N	.	26	.	.	.	.
CCC(=O)C1CCCN(C(=O)CCc2nnc(C3(c4ccc(Cl)cc4)CCC3)o2)C1 (stereo unspecified)	.	21	.	.	.	.
CC1(C(=O)N2CCN(Cc3ccccc3Cl)CC2)CC1(Cl)Cl (stereo unspecified)	.	.	.	.	.	.
CCc1ccc(-c2n[nH]nc2C2=CC(=O)C[C@H](c3ccc(F)cc3)C2)cc1	.	.	.	.	.	.
O=C(Nc1ccc(N2CCN(c3ccc(C(F)(F)F)cn3)CC2)nc1)c1cccs1	.	.	.	.	.	.
O=C(COC(=O)c1nc(Cl)ccc1Cl)Nc1ccc(Cl)cc1	.	22	.	.	.	.
Cc1ccc(C(C)C)c(OCCn2ccnc2C)c1	51.5	.	57.4	.	.	.
S=c1[nH]nc(Cc2ccccc2)n1Cc1ccco1	68	.	33	.	.	.
CCN1CCN(C(=O)/C=C/c2ccc(OC)cc2)CC1	.	12.4	.	.	.	.
O=C(CN1CCOCC1)NNC(=S)Nc1ccccc1	.	.	.	.	29	.
Cn1cc(C(=O)c2cccc(Cl)c2Cl)cc1C(=O)O	.	.	.	.	20.7	.
COc1ccc(NC(=O)c2nc(S(=O)(=O)Cc3cccc(C)c3)ncc2Cl)c(OC)c1	.	.	.	.	.	.
C[C@H]1CN([C@@H](C)CO)C(=O)CCCn2nncc2CO[C@@H]1CN(C)S(=O)(=O)c1ccc(-n2cccn2)cc1	.	.	.	.	.	.
OC(c1cccc(CN2CCCCC2)c1)c1ncc(-c2ccccc2Cl)[nH]1 (stereo unspecified)	.	.	.	.	.	.
NC(=O)c1c(NC(=O)Cn2cnc([N+](=O)[O-])n2)sc2c1CCCC2	28	.	.	.	.	.
COC(=O)c1c(-c2ccccc2)csc1N	.	.	.	.	.	.
CSc1nc(N)nc(SCC(=O)Nc2cccc(F)c2)c1C#N	.	.	42	.	.	.
CCOC(=O)c1sc2nc(C)cc(C)c2c1N	28.3	51.0	.	.	.	.
COc1ccc(-c2cc(CCC(=O)N3CCN(c4cc(C)ccc4C)CC3)on2)cc1	.	.	.	.	.	.
CC(=O)N/N=C(\C)C1COc2ccccc2O1 (stereo unspecified)	.	.	.	.	.	.
CCN(CC)c1ccc2cc(C(=O)c3cccs3)c(=O)oc2c1	33.3	.	38.8	64.8	.	51.9
O=C(c1cccc(OC2CCN(Cc3cc(F)cc(F)c3)CC2)c1)N1CCCC1	.	.	.	.	.	.
C=CCNC(=O)c1c(O)c2cccc3c2n(c1=O)CCC3	.	15.7	.	.	42.9	.
CN(C)S(=O)(=O)c1cccc(CSCc2cccc(S(=O)(=O)N(C)C)c2)c1	.	.	41	.	.	.
COc1ccc(C)cc1NC(=O)CCNC(=O)Cn1ccc2ccccc2c1=O	.	.	.	.	.	.
C/C(CC1CC(COCC(C)C)OC1=O)=N\Nc1nc(-c2ccccc2)cs1 (stereo unspecified)	29.9	.	.	.	.	.
